# Results pooled from the literature.
# Compare with care: the assays were run in different laboratories.
# Target: PAS domain-containing serine/threonine-protein kinase (PASK, Homo sapiens, UniProt Q96RG2)
SMILES,test,setting,measurement,result
CCN(CC)CCNC(=O)c1c(C)[nH]c(/C=C2\C(=O)Nc3ccc(F)cc32)c1C,"enzyme activity, inhibitor",0.3 µM,inhibition,-5%
CCCOc1ccc(OC)c(F)c1C(=O)c1ccc(C(=O)N[C@@H]2CNC[C@H]2NC(=O)c2ccc3[nH]ncc3c2)cc1,"enzyme activity, inhibitor",10 µM,remaining activity,6%
Cc1cnc(NC2CCOCC2)nc1-n1cnc(C(=O)NC(CN)c2cc(F)cc(Cl)c2)c1 (stereo not shown),"enzyme activity, inhibitor, radiometric",1 µM,remaining activity,96%
CC(C)(C)c1nc2c(s1)c1nc(N)ncc1c1ccc(NS(=O)(=O)c3c(F)cccc3F)c(F)c12,"enzyme activity, inhibitor, radiometric",1 µM,remaining activity,99%
O=C(Nc1cnn(-c2csc(C(=O)NC3COC3)c2)c1)Nc1c(F)cccc1Cl,"enzyme activity, inhibitor",5 µM,remaining activity,99.7%
COc1cc2ncnc(Nc3ccc(Oc4ccccc4)cc3C)c2cc1OC,"enzyme activity, inhibitor",1 µM,inhibition,-2%
CC(C)(O)[C@H]1CC[C@H](Nc2ccc3ncc(-c4cccc(C(F)(F)F)c4)n3n2)CC1,"enzyme activity, inhibitor",1 µM,remaining activity,92.3%
Cc1ccc(Nc2nccc(N(C)c3ccc4c(C)n(C)nc4c3)n2)cc1S(N)(=O)=O,"enzyme activity, inhibitor",10 µM,inhibition,1%
Cc1ncc([N+](=O)[O-])n1C(=NO)c1ccccc1C(F)(F)F,"enzyme activity, inhibitor",10 µM,inhibition,11.2%
CCCS(=O)(=O)Nc1ccc(F)c(C(=O)c2c[nH]c3ncc(-c4ccc(Cl)cc4)cc23)c1F,"enzyme activity, inhibitor",1 µM,inhibition,< 10%
CNC(=O)c1cc(Oc2ccc(NC(=O)Nc3ccc(Cl)c(C(F)(F)F)c3)cc2)ccn1,"enzyme activity, inhibitor",0.3 µM,inhibition,-6%
O=C1Nc2ccc(Cl)cc2C1=Cc1cc(Cl)c(O)c(Cl)c1,cell-free assay,0.5 µM,remaining signal,70%
O=C(Nc1cnn(-c2csc(C(=O)NC3COC3)c2)c1)Nc1ccccc1Cl,"enzyme activity, inhibitor",5 µM,remaining activity,96.3%
